Data published in ChEMBL document CHEMBL1145857, “Toward tissue-selective pancreatic B-cells KATP channel openers belonging to 3-alkylamino-7-halo-4H-1,2,4-benzothiadiazine 1,1-dioxides” (J Med Chem, 2003).

Assays:
[1] = species: Rattus norvegicus; experiment: Concentration required to inhibit insulin release in rat; assay type: functional
[2] = species: Rattus norvegicus; experiment: Effective dose required for relaxation of the 30 mM KCl-induced contraction of rat aortic rings; assay type: functional; conditions: Aorta, read-out: ED50 (the source's name)
Method in brief: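 Endothelium-denuded transverse aortic rings (3–4 mm) from fed Wistar rats (180–220 g); isometric tension by force transducer. After 60 min equilibration, contracted with 30 mM KCl; once stable, drug added cumulatively to maximal relaxation or 0.3 mM. Relaxation as % of KCl contraction; ED50 (50% inhibition of KCl plateau) from dose–response curves; mean ± SEM (n).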

[3] = species: Rattus norvegicus; experiment: Percent inhibition of residual insulin release from rat pancreatic islets in the presence of 16.7 mM glucose at 1 uM concentration; assay type: functional
Method in brief: (§1)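 Islets isolated by collagenase from fed Wistar rats (180–220 g); groups of 10 islets preincubated 30 min at 37 °C in bicarbonate salt medium with 2.8 mM glucose and 0.5% dialyzed albumin under O2/CO2 95:5, then incubated 90 min at 37 °C with 16.7 mM glucose plus drug. Insulin measured by radioimmunoassay against rat insulin standard; residual release as % of drug-free 16.7 mM glucose control; IC50 estimated.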

[4] = species: Rattus norvegicus; experiment: Percent inhibition of residual insulin release from rat pancreatic islets in the presence of 16.7 mM glucose at 10 uM concentration; assay type: functional; method in brief: as §1
[5] = species: Rattus norvegicus; experiment: Percent inhibition of residual insulin release from rat pancreatic islets in the presence of 16.7 mM glucose at 50 uM concentration; assay type: functional; method in brief: as §1
[6] = species: Rattus norvegicus; experiment: Estimated selectivity ratio of ED50 and IC50 in rat was calculated; assay type: functional
[7] = pKa value determined at 20 °C
[8] = species: Rattus norvegicus; experiment: Percent inhibition of residual insulin release from rat pancreatic islets in the presence of 16.7mM glucose at 0.1 uM concentration; assay type: functional
Method in brief: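 Islets isolated by collagenase from fed Wistar rats (180–220 g). Groups of 10 islets preincubated 30 min at 37 °C in bicarbonate salt medium with 2.8 mM glucose, 0.5% dialyzed albumin, gassed O2/CO2 95:5. Then incubated 90 min at 37 °C with 16.7 mM glucose plus drug. Insulin measured by radioimmunoassay against rat insulin; expressed as % of drug-free 16.7 mM glucose control; mean ± SEM (n).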

SMILES | IC50 [1] | EC50 [2] | RIS [3] | RIS [4] | RIS [5] | Selectivity [6] | pKa [7] | RIS [8]
O=S1(=O)NC(NC2CCC2)=Nc2ccc(F)cc21 | 1.3 µM | 71.8 µM | 58.2% | 7.8% | 5.9% | 55 | – | –
CC(C)C(C)NC1=NS(=O)(=O)c2cc(Cl)ccc2N1 (stereo not drawn) | > 10 µM | 1.2 µM | 88.1% | 62.7% | 11% | <0.12 | – | –
O=S1(=O)N=C(NC2CC2)Nc2ccc(Cl)cc21 | 3.4 µM | 190 µM | 84% | 26.6% | 5.8% | 56 | – | –
CCNC1=NS(=O)(=O)c2cc(Cl)ccc2N1 | < 1 µM | 39.9 µM | 29.2% | 10.7% | 2.1% | >40 | – | –
CNC1=NS(=O)(=O)c2cc(Br)ccc2N1 | 1.8 µM | 31 µM | 69.9% | 7.3% | 6.4% | 17 | – | –
O=S1(=O)NC(NC2CC2)=Nc2ccc(Br)cc21 | 3.1 µM | 89.4 µM | 85.1% | 21.1% | 4.6% | 29 | – | –
CCCNC1=NS(=O)(=O)c2cc(Br)ccc2N1 | < 10 µM | 5.9 µM | – | 34.7% | 7.1% | >0.6 | – | –
O=S1(=O)NC(NC2CC2)=Nc2ccc(F)cc21 | 5.1 µM | > 300 µM | 104.5% | 32.5% | 7.5% | >58 | – | –
O=S1(=O)NC(NCC2CC2)=Nc2ccc(Cl)cc21 | > 10 µM | 41.2 µM | – | 65.9% | 15.2% | <4 | – | –
CCCNC1=NS(=O)(=O)c2cc(Cl)ccc2N1 | – | 55.5 µM | 83.4% | 14.2% | 3.6% | 21 | – | –
CCC(CC)NC1=NS(=O)(=O)c2cc(Cl)ccc2N1 | 4.5 µM | 93.6 µM | 93.7% | 31.7% | 8.1% | 21 | – | –
CC(C)NC1=NS(=O)(=O)c2cc(Cl)ccc2N1 | – | 36.3 µM | – | 4.9% | 5.7% | 52 | 9.51 | –
CC(C)NC1=NS(=O)(=O)c2cc(I)ccc2N1 | 2.1 µM | 7.7 µM | 74.8% | 9.6% | 5.6% | 3.7 | 9.28 | 99.2%
CCC(C)NC1=NS(=O)(=O)c2cc(F)ccc2N1 (stereo not drawn) | 1.6 µM | 39.2 µM | 64.6% | 6.9% | 5.9% | 25 | – | –
CCNC1=NS(=O)(=O)c2cc(Br)ccc2N1 | < 1 µM | 6.2 µM | 38.1% | 6.5% | 4.6% | >6 | – | –
CCNC1=NS(=O)(=O)c2cc(F)ccc2N1 | 1 µM | > 300 µM | 50.8% | 8.6% | 6.3% | >300 | – | –
CCCNC1=NS(=O)(=O)c2cc(F)ccc2N1 | 2 µM | 166 µM | 69.2% | 15.1% | 7.7% | 83 | – | –
CC(C)C(C)NC1=NS(=O)(=O)c2cc(I)ccc2N1 (stereo not drawn) | > 50 µM | 0.94 µM | 91.9% | 86.2% | 51.7% | <0.02 | – | –
CCC(C)NC1=NS(=O)(=O)c2cc(Br)ccc2N1 (stereo not drawn) | 4 µM | 5.6 µM | 92.5% | 26.8% | 4% | 1.4 | – | –
O=S1(=O)NC(NCC2CC2)=Nc2ccc(F)cc21 | < 10 µM | 146 µM | – | 39.8% | 6.4% | >15 | – | –

SMILES | IC50 [1] | EC50 [2] | RIS [3] | RIS [4] | RIS [5] | Selectivity [6] | pKa [7] | RIS [8]
O=S1(=O)NC(NC2CCCC2)=Nc2ccc(F)cc21 | 1.8 µM | 58 µM | 68.8% | 6.6% | 5.4% | 32 | – | –
O=S1(=O)NC(NC2CCC2)=Nc2ccc(I)cc21 | < 10 µM | 22.2 µM | – | 30.6% | – | >2.2 | – | –
CNC1=NS(=O)(=O)c2cc(F)ccc2N1 | 2.2 µM | > 300 µM | 76.1% | 7.7% | 5.7% | >136 | – | –
C=CCNC1=Nc2ccc(F)cc2S(=O)(=O)N1 | 2.7 µM | > 300 µM | 84.1% | 12.8% | 4.1% | >111 | – | –
CC(C)C(C)NC1=NS(=O)(=O)c2cc(Br)ccc2N1 (stereo not drawn) | > 10 µM | 2.6 µM | 97.2% | 98.4% | 21.4% | < 0.26 | – | –
CCC(C)NC1=NS(=O)(=O)c2cc(Cl)ccc2N1 (stereo not drawn) | 3.1 µM | 15.5 µM | 85.4% | 19.9% | 5.5% | 5 | – | –
CNC1=NS(=O)(=O)c2cc(Cl)ccc2N1 | 1.1 µM | 142 µM | 55.1% | 4.4% | 2.4% | 129 | – | –
CCC(C)NC1=NS(=O)(=O)c2cc(I)ccc2N1 (stereo not drawn) | > 10 µM | 1.3 µM | 84.2% | 64.8% | 22.5% | <0.13 | – | –
CC(C)NC1=NS(=O)(=O)c2cc(F)ccc2N1 | 0.8 µM | – | – | 3.7% | 3.3% | 54 | 9.63 | –
O=S1(=O)N=C(NC2CCC2)Nc2ccc(Cl)cc21 | 1.3 µM | 34.9 µM | 60.2% | 6.4% | 8.1% | 27 | – | –
C=CCNC1=Nc2ccc(Br)cc2S(=O)(=O)N1 | 2.8 µM | 3 µM | 77.2% | 23.7% | 4.8% | 1.1 | – | –
O=S1(=O)NC(NC2CCC2)=Nc2ccc(Br)cc21 | 1.1 µM | 21.7 µM | 54.8% | 9.6% | 6.1% | 20 | – | –
CCC(C)(C)NC1=NS(=O)(=O)c2cc(Cl)ccc2N1 | > 10 µM | 0.29 µM | – | 83.2% | – | <0.029 | – | –
CC(C)(C)NC1=NS(=O)(=O)c2cc(Cl)ccc2N1 | > 10 µM | 1.4 µM | – | 64.4% | – | <0.14 | – | –
CC(C)NC1=NS(=O)(=O)c2cc(Br)ccc2N1 | 0.5 µM | – | – | 8.1% | 6.7% | 9.6 | 9.41 | 91%
CC(C)C(C)NC1=NS(=O)(=O)c2cc(F)ccc2N1 (stereo not drawn) | 2.8 µM | 26.4 µM | 87.7% | 10.6% | 7.9% | 9 | – | –
C=CCNC1=Nc2ccc(Cl)cc2S(=O)(=O)N1 | 3.1 µM | 28.9 µM | 87.9% | 17.3% | 7.8% | 9 | – | –
CCC(CC)NC1=NS(=O)(=O)c2cc(I)ccc2N1 | > 10 µM | 79.1 µM | – | 67% | 17% | <7.9 | – | –
CC1=Nc2ccc(Cl)cc2S(=O)(=O)N1 [DIAZOXIDE] | – | 22.4 µM | – | – | 26.7% | – | – | –
CC(N/C(=N\C#N)Nc1ccncc1)C(C)(C)C (stereo not drawn) [PINACIDIL ANHYDROUS] | > 100 µM | 0.35 µM | 97.7% | – | 88.8% | – | – | –
